Experimental data from ChEMBL document CHEMBL1152610, “3- and 6-Substituted 2-amino-4,5,6,7-tetrahydrothieno[2,3-c]pyridines as A1 adenosine receptor allosteric modulators and antagonists” (Bioorg Med Chem, 2009).
pEC50: −log10 of the molar value. Calls of active or inactive are those of the source. The rule behind the calls is not given here.

Assays:
[1] = biological target: T1, Adenosine receptor A1 (Homo sapiens) (UniProt P30542); test: Allosteric modulatory activity at human adenosine A1 receptor expressed in CHOk1 cells assessed as [125I]-ABA-receptor-G protein ternary complex remaining after 10 mins of radioligand dissociation at 50 uM by dissociation kinetic binding assay; type: cell-based
T1 sequence (whole entry): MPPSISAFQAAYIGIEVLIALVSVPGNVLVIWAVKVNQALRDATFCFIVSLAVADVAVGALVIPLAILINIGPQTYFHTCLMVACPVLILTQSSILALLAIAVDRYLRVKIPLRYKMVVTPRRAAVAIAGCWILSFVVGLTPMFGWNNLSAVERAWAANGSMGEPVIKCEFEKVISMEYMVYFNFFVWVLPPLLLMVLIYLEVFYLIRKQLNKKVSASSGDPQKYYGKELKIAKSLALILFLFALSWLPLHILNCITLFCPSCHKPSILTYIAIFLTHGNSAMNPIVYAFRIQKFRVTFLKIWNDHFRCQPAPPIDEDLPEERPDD
Procedure, shortened: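 Membranes (10 μg) from CHO-K1 cells stably expressing human A1AR were equilibrated for 90 min at room temperature with 0.5 nM [125I]-ABA in 10 mM HEPES pH 7.2, 0.5 mM MgCl2 and 1 U/mL adenosine deaminase. Modulator (0.1–50 μM final) was added for 30 min. Dissociation was started with 100 μM orthosteric antagonist plus 25 μM GTPγS for 10 min, then samples were filtered and counted. K-score is the % specific binding remaining; EC50 comes from a variable-slope sigmoidal fit.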

Adenosine receptor A1 [2] = biological target: T2, Adenosine receptor A1 (Homo sapiens, UniProt P30542); test: Allosteric modulatory activity at human adenosine A1 receptor expressed in CHOk1 cells assessed as drug level causing half maximal allosteric effect on [125I]-ABA dissociation from receptor-G protein ternary complex by dissociation kinetic binding assay; type: cell-based
T2 sequence (P30542 whole entry): T1 sequence (whole entry)

[3] = biological target: T1, Adenosine receptor A1 (Homo sapiens); test: Agonist activity at human adenosine A1 receptor expressed in CHOk1 cells assessed as potentiation of R-PIA-induced ERK1/2 phosphorylation at 3 uM; type: functional, cell-based
Procedure, shortened: (§1)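 FlpIn-CHO cells stably expressing human A1AR were seeded at 50,000/well and kept in serum-free DMEM/20 mM HEPES for at least 4 h. They were pretreated for 30 min with 1 U/mL adenosine deaminase, then for 30 min at 37 °C with compound at 3 or 10 μM.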

[4] = biological target: T1, Adenosine receptor A1 (Homo sapiens); test: Agonist activity at human adenosine A1 receptor expressed in CHOk1 cells assessed as potentiation of R-PIA-induced ERK1/2 phosphorylation at 10 uM; type: functional, cell-based; procedure, shortened: as §1
[5] = biological target: T1, Adenosine receptor A1 (Homo sapiens); test: Agonist activity at human adenosine A1 receptor expressed in CHOk1 cells assessed as induction of ERK1/2 phosphorylation at 10 uM relative to R-PIA; type: functional, cell-based; procedure, shortened: as §1
Adenosine receptor A1 [6] = biological target: T2, Adenosine receptor A1; test: Antagonist activity at human adenosine A1 receptor expressed in CHOk1 cells assessed as inhibition of R-PIA-induced ERK1/2 phosphorylation; type: functional, cell-based; conditions: read-out: pA2 (converted)
Procedure, shortened: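 Human A1AR FlpIn-CHO cells were serum-starved and pretreated for 30 min with 1 U/mL adenosine deaminase. Modulator (0.3, 1, 3, 10 or 30 μM) or none was then added for 30 min at 37 °C. Full R-PIA concentration–response curves followed, with 5 min stimulation. ERK1/2 phosphorylation was measured by AlphaScreen SureFire and normalized to the 6 min 3% FBS response.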

Activity [1]	pEC50 (Adenosine receptor A1 [2])	Activity [3]	Activity [4]	Activity [5]	Kb (Adenosine receptor A1 [6])	SMILES
19.1%	< 4.70	inactive	inactive	inactive	–	NC(=O)c1c(N)sc2c1CCN(Cc1ccccc1)C2
44.9%	4.99	inactive	inactive	inactive	–	CCOC(=O)c1c(N)sc2c1CCN(Cc1ccccc1)C2 [TINORIDINE]
85.7%	5.36	inactive	inactive	inactive	–	CN1CCc2c(sc(N)c2C(=O)NN)C1
58.5%	4.93	inactive	inactive	inactive	–	CCOC(=O)c1c(N)sc2c1CCNC2
87.2%	4.92	inactive	inactive	inactive	–	CN1CCc2c(sc(N)c2C(=O)NCc2ccccc2)C1
82.5%	5.14	inactive	inactive	inactive	0.372 µM	CCOC(=O)c1c(N)sc2c1CCN(C(=O)[C@H](Cc1ccccc1)NC(=O)OC(C)(C)C)C2
92.9%	5.04	inactive	inactive	inactive	1.82 µM	CCOC(=O)c1c(N)sc2c1CCN(C(=O)[C@@H](Cc1ccc(Cl)cc1)N(C)C(=O)OC(C)(C)C)C2
66.1%	4.92	inactive	inactive	inactive	–	CC(C)(C)OC(=O)N1CCc2c(sc(N)c2C(=O)O)C1
52%	4.82	inactive	inactive	inactive	–	N#Cc1c(N)sc2c1CCN(Cc1ccccc1)C2
32.8%	4.88	inactive	inactive	inactive	0.832 µM	CCOC(=O)c1c(N)sc2c1CCN(C(=O)OC(C)(C)C)C2
88%	4.88	inactive	inactive	inactive	–	CN1CCc2c(sc(N)c2C(=O)NCc2cccc(Cl)c2)C1
32.6%	< 4.70	Active	Active	–	–	Nc1sc2c(c1C(=O)c1ccc(Cl)cc1)CCN(Cc1ccccc1)C2
55.4%	5.11	inactive	inactive	inactive	–	Nc1sc2c(c1C(=O)NNc1ccccc1)CCN(Cc1ccccc1)C2
77.1%	4.94	inactive	inactive	inactive	–	CN1CCc2c(sc(N)c2C(=O)O)C1
93.2%	5.10	inactive	inactive	inactive	–	CCOC(=O)c1c(N)sc2c1CCN(C(=O)[C@H](CSC(c1ccccc1)(c1ccccc1)c1ccccc1)NC(=O)OC(C)(C)C)C2
82.9%	5.05	inactive	inactive	inactive	–	NNC(=O)c1c(N)sc2c1CCN(Cc1ccccc1)C2
46.9%	4.81	inactive	inactive	inactive	–	Nc1sc2c(c1C(=O)NCc1cccc(C(F)(F)F)c1)CCN(Cc1ccccc1)C2
68.3%	5.10	inactive	inactive	inactive	–	Nc1sc2c(c1C(=O)O)CCN(Cc1ccccc1)C2
14.8%	< 4.70	inactive	inactive	inactive	–	CN1CCc2c(sc(N)c2C#N)C1
36%	< 4.70	inactive	inactive	inactive	–	Nc1sc2c(c1C(=O)NCc1cccc(Cl)c1)CCN(Cc1ccccc1)C2
37.6%	4.88	inactive	inactive	inactive	–	Nc1sc2c(c1C(=O)NCc1ccccc1)CCN(Cc1ccccc1)C2
19.8%	< 4.70	inactive	inactive	inactive	–	CN1CCc2c(sc(N)c2C(N)=O)C1
14.9%	< 4.70	inactive	inactive	inactive	–	CCOC(=O)c1c(N)sc2c1CCN(C)C2
83.1%	4.94	inactive	inactive	inactive	–	CN1CCc2c(sc(N)c2C(=O)NNc2ccccc2)C1
22.9%	< 4.70	inactive	inactive	inactive	–	CC(C)(C)OC(=O)N1CCc2c(sc(N)c2C#N)C1
